This note sets out measurements from ChEMBL document CHEMBL4382210, “Identification of novel benzothiopyranone compounds against Mycobacterium tuberculosis through scaffold morphing from benzothiazinones” (Eur J Med Chem, 2018).

The structures appear in SMILES notation. Converted amounts (≈) assume the structure as drawn. A value given as a limit tells only on which side of the number the result lay.

For data set [1], the system named is Mycobacterium tuberculosis. Briefly: Antimicrobial activity against Mycobacterium tuberculosis H37Rv after 7 days by MABA. It counts as functional. The settings on record: 168 h. In a few lines: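 Strain H37Rv or clinical isolates grown to late log phase in 7H9-ADC-TG, washed, resuspended in PBS, filtered (8 µm) and frozen. On day 7 Tween 80 and alamar blue added, read 16–24 h later (ex 530/em 590). MIC = lowest concentration giving ≥90% fluorescence reduction versus bacterium-only controls.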
For orientation: Alamar Blue is a resazurin reagent that responds to reducing activity.

Data set [2] is described as follows: Metabolic stability in CD-1 mouse liver microsomes assessed as parent compound remaining at 1 uM measured after 30 mins in presence of NADPH by LC-MS/MS analysis. The class given is ADME, Microsome. Particulars: read-out: Stability. In outline: (§1)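 Male CD-1 mouse or pooled human liver microsomes (1 mg/mL protein), compound at 1 µM, 37 °C. Reaction started with 1 mM NADPH and quenched with cold ACN/MeOH containing internal standard. Parent remaining measured by LC-MS/MS; the 30-min value is normalised to time zero.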

Data set [3] in a line: Inhibition of Mycobacterium tuberculosis DprE1 expressed in Escherichia coli BL21(DE3) by fluorescence based assay. In outline: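 Buffer: 50 mM Hepes pH 7.5, 100 mM NaCl, 1.5% DMSO, 100 µM Tween-20, 2 µM FAD, 50 µM resazurin. DprE1 (1 µM) with 1 mM FPR at 30 °C across inhibitor concentrations. Resorufin formation followed by fluorescence (ex 530/em 595 nm).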
The nature of data set [4]: Metabolic stability in human liver microsomes assessed as parent compound remaining at 1 uM measured after 30 mins in presence of NADPH by LC-MS/MS analysis. The class given is ADME, Microsome. Particulars: read-out: Stability. In outline:
as §1
For orientation: Microsomes from liver hold many membrane-bound enzymes, among them those of drug oxidation.

Another data set has as its system Vero. Nature of the data set: Cytotoxicity against African green monkey Vero cells assessed as reduction in cell viability after 48 hrs by MTT assay. The class given is cell-based. The settings on record: Chlorocebus sabaeus. In outline: (§2)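 Vero or HepG2 cells in RPMI1640 with 10% FBS at 37 °C, 5% CO2, seeded at 4×10^5 cells/mL. Threefold dilutions at 64–0.26 µg/mL final for 48 h. Cells then washed with HBSS, MTT added for 4 h, absorbance read at 492 nm. IC50 taken relative to untreated control.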
On the technique in general: Tetrazolium dyes change colour on reduction, which living cells bring about.

Another data set deals with HepG2. Nature of the data set: Cytotoxicity against human HepG2 cells assessed as reduction in cell viability after 48 hrs by MTT assay. Particulars: HepG2, 48 h. It counts as cell-based. In a few lines: as §2
Data set [5] can be described thus: Selectivity index, ratio of IC50 for human HepG2 cells to MIC=>90 for Mycobacterium tuberculosis H37Rv. It counts as toxicity. Particulars: read-out: Selectivity Index.

On to `CC1COC2(CCN(c3cc(=O)c4cc(C(F)(F)F)cc([N+](=O)[O-])c4s3)CC2)O1` (centres undefined), for which the MIC90 – broadly, an inhibitory concentration at the 90% level, which refers to growth in some studies and to a panel of isolates in others – in data set [1] stood at 0.03 µg/mL (≈ 0.0697 µM). For the same compound, the remaining at 0.5 h, 1 µM in data set [2] was found to be 47.4%; in data set [4], 82.8%. For the same compound, the half-maximal inhibitory concentration (IC50) (in general, the concentration that inhibits the measured activity by half) in data set [3] is 630 nM; with Vero, greater than 64 µg/mL.

In data set [1], `O=c1cc(NCc2cccc(F)c2)sc2c([N+](=O)[O-])cc(C(F)(F)F)cc12` registered an MIC90 of 0.118 µg/mL (≈ 0.296 µM). For the same compound, the concentration for half-maximal inhibition (IC50) in the data set on Vero was greater than 64 µg/mL.

As to `O=c1nc(NC2CCCCC2)oc2c([N+](=O)[O-])cc(C(F)(F)F)cc12`, in data set [1], the MIC90 worked out at 0.118 µg/mL (≈ 0.33 µM). In the data set with Vero, the IC50 worked out at 5.39 µg/mL (≈ 15.1 µM).

Compound `O=c1nc(NCc2cccc(F)c2)oc2c([N+](=O)[O-])cc(C(F)(F)F)cc12` yielded an MIC90 in data set [1] greater than 32 µg/mL. In addition, in the data set on Vero, the 50% inhibitory concentration (IC50) was greater than 64 µg/mL.

On to `COc1ccc(CNc2cc(=O)c3cc(C(F)(F)F)cc([N+](=O)[O-])c3s2)cc1OC`, for which the MIC90 in data set [1] was determined as 0.902 µg/mL (≈ 2.05 µM). Further, the IC50 in the data set on Vero is greater than 64 µg/mL.

`CC1COC2(CCN(c3cc(=O)c4cc(C(F)(F)F)cc([N+](=O)[O-])c4o3)CC2)O1` (centres undefined) registered an MIC90 in data set [1] of less than 0.016 µg/mL. The 50% inhibitory concentration (IC50) in the data set with Vero worked out at 18.9 µg/mL (≈ 45.5 µM).

Compound `O=c1cc(NCc2ccc(F)cc2)sc2c([N+](=O)[O-])cc(C(F)(F)F)cc12` yielded an MIC90 in data set [1] of 0.206 µg/mL (≈ 0.517 µM). In addition, the IC50 in the data set on Vero was greater than 64 µg/mL.

In data set [1], `O=c1nc(NCc2ccc3c(c2)OCCO3)oc2c([N+](=O)[O-])cc(C(F)(F)F)cc12` yielded an MIC90 of 0.03 µg/mL (≈ 0.0709 µM). Moreover, in the data set on Vero, the IC50 was found to be 25.3 µg/mL (≈ 59.7 µM).

In the case of `O=c1cc(N2CCN(Cc3ccccc3)CC2)sc2c([N+](=O)[O-])cc(C(F)(F)F)cc12`, in data set [1], the MIC90 stood at 0.03 µg/mL (≈ 0.0667 µM). The IC50 was greater than 64 µg/mL in the data set on HepG2, 1330 nM in data set [3] and greater than 64 µg/mL in the data set on Vero. The remaining at 0.5 h, 1 µM in data set [2] turned out to be 60.5%; in data set [4], 87.6%. The selectivity ratio in data set [5] was greater than 2130.

`O=c1nc(Nc2ccccc2)oc2c([N+](=O)[O-])cc(C(F)(F)F)cc12` displayed an MIC90 in data set [1] of 30.6 µg/mL (≈ 87.3 µM). Moreover, the IC50 in the data set on Vero came to 37.9 µg/mL (≈ 108 µM).

In data set [1], `O=c1cc(N2CCN(c3nccs3)CC2)sc2c([N+](=O)[O-])cc(C(F)(F)F)cc12` showed an MIC90 of 0.054 µg/mL (≈ 0.122 µM). In addition, the IC50 in the data set with Vero is greater than 64 µg/mL.

On to `O=c1cc(N2CCN(CC3CCCCC3)CC2)oc2c([N+](=O)[O-])cc(C(F)(F)F)cc12`, for which the MIC90 in data set [1] is 0.116 µg/mL (≈ 0.264 µM). Besides, the 50% inhibitory concentration (IC50) in the data set with Vero was found to be 10.6 µg/mL (≈ 24.1 µM).

The compound `CC1CN(c2cc(=O)c3cc(C(F)(F)F)cc([N+](=O)[O-])c3s2)CCN1Cc1ccccc1` (centres undefined) yielded an MIC90 in data set [1] of less than 0.016 µg/mL. The remaining at 0.5 h, 1 µM is 54.5% in data set [2] and 76.7% in data set [4]. Further, the half-maximal inhibitory concentration (IC50) with Vero was greater than 64 µg/mL.

`CC1COC2(CCN(c3nc(=O)c4cc(C(F)(F)F)cc([N+](=O)[O-])c4o3)CC2)O1` (centres undefined) displayed an MIC90 in data set [1] of less than 0.016 µg/mL. In addition, the concentration for half-maximal inhibition (IC50) in the data set with Vero was 9.21 µg/mL (≈ 22.2 µM).

In data set [1], `O=c1cc(NC2CCCCC2)sc2c([N+](=O)[O-])cc(C(F)(F)F)cc12` displayed an MIC90 of 1.53 µg/mL (≈ 4.1 µM). Further, the IC50 in the data set with Vero is greater than 64 µg/mL.

`CN(Cc1ccc2c(c1)OCCO2)c1cc(=O)c2cc(C(F)(F)F)cc([N+](=O)[O-])c2s1` came in with an MIC90 in data set [1] of less than 0.016 µg/mL. The remaining at 0.5 h, 1 µM is 6.46% in data set [2] and 44.9% in data set [4]. For the same compound, in the data set on Vero, the concentration for half-maximal inhibition (IC50) is greater than 64 µg/mL.

`O=c1cc(Nc2ccccc2)sc2c([N+](=O)[O-])cc(C(F)(F)F)cc12` had an MIC90 in data set [1] greater than 32 µg/mL. Moreover, the IC50 with Vero was greater than 64 µg/mL.

In data set [1], `CC1CN(c2nc(=O)c3cc(C(F)(F)F)cc([N+](=O)[O-])c3o2)CCN1CC1CCCCC1` (centres undefined) came in with an MIC90 of less than 0.016 µg/mL. Further, the IC50 in the data set with Vero turned out to be 10.9 µg/mL (≈ 23.9 µM).

The compound `O=c1nc(NCC2CCCCC2)oc2c([N+](=O)[O-])cc(C(F)(F)F)cc12` had an MIC90 in data set [1] of 0.05 µg/mL (≈ 0.135 µM). The concentration for half-maximal inhibition (IC50) in the data set on Vero is 29.7 µg/mL (≈ 80.1 µM).

Compound `CN(Cc1ccc2c(c1)OCCO2)c1cc(=O)c2cc(C(F)(F)F)cc([N+](=O)[O-])c2o1` yielded an MIC90 in data set [1] of less than 0.016 µg/mL. Moreover, the IC50 in the data set with Vero was determined as 29.4 µg/mL (≈ 67.4 µM).

Take `O=c1cc(NCC2CCCCC2)sc2c([N+](=O)[O-])cc(C(F)(F)F)cc12`: the MIC90 in data set [1] came to 0.402 µg/mL (≈ 1.04 µM). Also, the half-inhibitory concentration (IC50) in the data set on Vero was greater than 64 µg/mL.
